Measurements published in ChEMBL document CHEMBL2010770, “Dimeric 3,5-bis(benzylidene)-4-piperidones: a novel cluster of tumour-selective cytotoxins possessing multidrug-resistant properties” (Eur J Med Chem, 2012).
The source made the active and inactive calls. The rule behind the calls is not given here.

What was measured:
SW-620 = assay: Cytotoxicity against human SW620 cells; type: functional, cell-based
Outline: (§1)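 Human colon cancer and leukaemia line panel. Compounds tested from 10^-4 to 10^-8 M, and IC50 values determined.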

HL-60(TB) = assay: Cytotoxicity against human HL-60(TB) cells; type: functional, cell-based; outline: as §1
COLO 205 = assay: Cytotoxicity against human COLO205 cells; type: functional, cell-based; outline: as §1
K562 = assay: Cytotoxicity against human K562 cells; type: functional, cell-based; outline: as §1
HSC-2 [1] = assay: Selectivity index, ratio of CC50 for human normal cells to CC50 for human HSC2 cells; type: functional
HCT-116 = assay: Cytotoxicity against human HCT116 cells; type: functional, cell-based; outline: as §1
KM12 = assay: Cytotoxicity against human KM12 cells; type: functional, cell-based; outline: as §1
HSC-4 [2] = assay: Cytotoxicity against human HSC4 cells after 48 hrs; type: functional; conditions: HSC-4, 48 h
Outline: (§2)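 Human HSC-2, HSC-3, HSC-4 squamous carcinoma and HL-60 promyelocytic leukaemia cells incubated with compound for 48 h. CC50, the concentration killing 50% of cells, read from a dose–response curve.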

HSC-3 [3] = assay: Selectivity index, ratio of CC50 for human normal cells to CC50 for human HSC3 cells; type: functional
HL-60 [4] = assay: Selectivity index, ratio of CC50 for human normal cells to CC50 for human HL60 cells; type: functional
HSC-3 [5] = assay: Cytotoxicity against human HSC3 cells after 48 hrs; type: functional; conditions: HSC-3, 48 h; outline: as §2
HCT-15 = assay: Cytotoxicity against human HCT15 cells; type: functional, cell-based; outline: as §1
HT-29 = assay: Cytotoxicity against human HT-29 cells; type: functional, cell-based; outline: as §1
[6] = Cytotoxicity against human HGF cells after 48 hrs; type: cell-based
Outline: (§3)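 Cells were exposed to a dose range for 48 h, following a literature method. CC50 was read from the dose–response curve.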

[7] = target: T1, ATP-dependent translocase ABCB1 (Homo sapiens, UniProt P08183); assay: Inhibition of human MDR1-mediated multidrug resistant in mouse L5178Y cells at 4 uM treated 10 mins before rhodamine 123 challenge measured after 20 mins relative to control; type: cell-based
Outline: (§4)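 Compounds in DMSO were added at room temperature to mdr1-transfected and parental L5178Y cells. After 10 min, rhodamine 123 was added, followed by 20 min at 37 °C. Cellular rhodamine fluorescence was measured and expressed as fluorescence activity ratio (FAR); FAR >1 indicates MDR reversal.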

[8] = Cytotoxicity against human HPLF cells after 48 hrs; type: cell-based; outline: as §3
L1210 = assay: Growth inhibition of mouse L1210 cells; type: functional, cell-based
RPMI-8226 = assay: Cytotoxicity against human RPMI8226 cells; type: functional, cell-based; outline: as §1
HCC 2998 = assay: Cytotoxicity against human HCC2998 cells; type: functional, cell-based; outline: as §1
[9] = target: T1, ATP-dependent translocase ABCB1; assay: Inhibition of human MDR1-mediated multidrug resistant in mouse L5178Y cells at 40 uM treated 10 mins before rhodamine 123 challenge measured after 20 mins relative to control; type: cell-based; outline: as §4
HSC-4 [10] = assay: Selectivity index, ratio of CC50 for human normal cells to CC50 for human HSC4 cells; type: functional
HL-60 [11] = assay: Cytotoxicity against human HL60 cells after 48 hrs; type: functional; conditions: HL-60, 48 h; outline: as §2
MOLT-4 = assay: Growth inhibition of human Molt4/C8 cells; type: functional, cell-based
HSC-2 [12] = assay: Cytotoxicity against human HSC2 cells after 48 hrs; type: functional; conditions: HSC-2, 48 h; outline: as §2
CCRF-CEM = assay: Growth inhibition of human CEM cells; type: functional, cell-based

T1 sequence (P08183 whole entry): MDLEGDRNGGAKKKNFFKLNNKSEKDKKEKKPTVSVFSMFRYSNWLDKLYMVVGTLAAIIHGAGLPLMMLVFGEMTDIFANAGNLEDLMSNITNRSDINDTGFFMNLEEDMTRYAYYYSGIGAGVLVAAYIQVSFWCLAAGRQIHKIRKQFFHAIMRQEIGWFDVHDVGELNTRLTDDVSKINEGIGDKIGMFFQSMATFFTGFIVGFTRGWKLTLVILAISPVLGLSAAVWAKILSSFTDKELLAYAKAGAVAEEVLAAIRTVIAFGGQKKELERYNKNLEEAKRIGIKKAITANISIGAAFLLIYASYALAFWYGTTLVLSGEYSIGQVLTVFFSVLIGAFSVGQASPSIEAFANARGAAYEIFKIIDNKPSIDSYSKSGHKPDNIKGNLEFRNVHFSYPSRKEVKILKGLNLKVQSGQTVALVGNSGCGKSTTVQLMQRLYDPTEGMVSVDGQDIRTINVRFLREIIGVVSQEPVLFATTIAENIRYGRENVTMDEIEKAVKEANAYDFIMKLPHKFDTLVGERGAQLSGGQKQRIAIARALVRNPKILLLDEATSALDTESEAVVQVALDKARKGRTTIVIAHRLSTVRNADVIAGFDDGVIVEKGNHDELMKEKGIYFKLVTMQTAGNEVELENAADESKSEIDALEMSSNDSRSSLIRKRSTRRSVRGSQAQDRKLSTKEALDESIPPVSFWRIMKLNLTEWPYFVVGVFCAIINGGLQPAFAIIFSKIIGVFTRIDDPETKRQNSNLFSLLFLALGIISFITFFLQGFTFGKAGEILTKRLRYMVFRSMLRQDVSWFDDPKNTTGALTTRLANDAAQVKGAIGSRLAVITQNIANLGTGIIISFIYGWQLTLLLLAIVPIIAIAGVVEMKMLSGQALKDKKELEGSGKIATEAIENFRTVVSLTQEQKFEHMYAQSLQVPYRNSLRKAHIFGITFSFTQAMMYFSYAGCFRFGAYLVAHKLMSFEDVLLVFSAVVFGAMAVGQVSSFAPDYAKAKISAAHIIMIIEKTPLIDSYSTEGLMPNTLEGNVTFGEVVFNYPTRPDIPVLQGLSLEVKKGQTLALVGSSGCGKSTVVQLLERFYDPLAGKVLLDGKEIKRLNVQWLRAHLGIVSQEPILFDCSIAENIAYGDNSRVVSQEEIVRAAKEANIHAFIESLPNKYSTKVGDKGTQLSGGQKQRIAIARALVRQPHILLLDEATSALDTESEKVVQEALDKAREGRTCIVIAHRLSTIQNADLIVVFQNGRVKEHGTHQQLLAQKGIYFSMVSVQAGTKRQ

| SMILES | IC50 (SW-620) [µM] | IC50 (HL-60(TB)) [µM] | IC50 (COLO 205) [µM] | IC50 (K562) [µM] | Ratio (HSC-2 [1]) | IC50 (HCT-116) [µM] | CC50 (HSC-4 [2]) [µM] | Ratio (HSC-3 [3]) | Ratio (HL-60 [4]) | CC50 (HSC-3 [5]) [µM] | CC50 at 48 h [6] [µM] | Ratio [7] | CC50 at 48 h [8] [µM] | growth inhibition (GI) (L1210) | Ratio [9] | Ratio (HSC-4 [10]) | CC50 (HL-60 [11]) [µM] | growth inhibition (GI) (MOLT-4) | CC50 (HSC-2 [12]) [µM] | growth inhibition (GI) (CCRF-CEM) | other results |
| --- | --- | --- | --- | --- | --- | --- | --- | --- | --- | --- | --- | --- | --- | --- | --- | --- | --- | --- | --- | --- | --- |
| O=c1[nH]cc(F)c(=O)[nH]1 [FLUOROURACIL] | 380 | > 2510 |  |  |  |  |  |  |  |  |  |  |  |  |  |  |  |  |  |  |  |
| O=C1/C(=C/c2ccccc2)CN(C(=O)/C=C/C(=O)N2C/C(=C\c3ccccc3)C(=O)/C(=C/c3ccccc3)C2)C/C1=C\c1ccccc1 | 0.22 | 0.45 | 0.56 | 0.32 | 191 | 0.13 | 0.58 | 24 | 12.4 | 0.62 | 17 | 37.2 | 22 | Active | 52.9 | 25.7 | 1.2 | Active | 0.078 | Active | IC50 (KM12): 0.21 µM; IC50 (HCT-15): 0.83 µM; IC50 (HT-29): 0.25 µM; IC50 (RPMI-8226): 0.05 µM; IC50 (HCC 2998): 0.22 µM |
| O=C1/C(=C/c2ccccc2)CN(C(=O)CCCC(=O)N2C/C(=C\c3ccccc3)C(=O)/C(=C/c3ccccc3)C2)C/C1=C\c1ccccc1 |  |  |  |  | 34.8 |  | 0.19 | 14.5 | 6.33 | 0.17 | 2.9 | 50.2 | 3.9 | Active | 73.4 | 13 | 0.39 | Active | 0.071 | Active |  |
| O=C1/C(=C/c2ccccc2)CN(C(=O)CCC(=O)N2C/C(=C\c3ccccc3)C(=O)/C(=C/c3ccccc3)C2)C/C1=C\c1ccccc1 | 0.26 | 0.27 | 0.39 | 0.22 | 92.6 | 0.14 | 0.24 | 39.9 | 22.4 | 0.23 | 10 | 35 | 16 | Active | 60 | 38.2 | 0.41 | Active | 0.099 | Active | IC50 (KM12): 0.3 µM; IC50 (HCT-15): 0.38 µM; IC50 (HT-29): 0.24 µM; IC50 (RPMI-8226): 0.06 µM; IC50 (HCC 2998): 0.23 µM |
| O=C1/C(=C/c2ccccc2)CN(C(=O)C#CC(=O)N2C/C(=C\c3ccccc3)C(=O)/C(=C/c3ccccc3)C2)C/C1=C\c1ccccc1 | 0.2 | 0.25 | 0.25 | 0.3 | 41.4 | 0.12 | 0.93 | 16.1 | 9.05 | 0.49 | 8.5 | 42 | 13 | Active | 45.7 | 8.46 | 0.87 | Active | 0.19 | Active | IC50 (KM12): 0.28 µM; IC50 (HCT-15): 0.39 µM; IC50 (HT-29): 0.2 µM; IC50 (RPMI-8226): 0.08 µM; IC50 (HCC 2998): 0.41 µM |
| O=C1/C(=C/c2ccccc2)CN(C(=O)CCCCCCC(=O)N2C/C(=C\c3ccccc3)C(=O)/C(=C/c3ccccc3)C2)C/C1=C\c1ccccc1 |  |  |  |  | 61.2 |  | 0.62 | 49.5 | 8 | 0.21 | 13 | 49.2 | 17 | Active | 55.7 | 16.8 | 1.3 | Active | 0.17 | Active |  |
| N[C@@H](Cc1ccc(N(CCCl)CCCl)cc1)C(=O)O [MELPHALAN] |  |  |  |  | 24.1 |  | 32 | 8.4 | 150 | 25 |  |  |  |  |  | 6.56 | 1.4 |  | 8.7 |  |  |
| O=C1/C(=C/c2ccccc2)CN(C(=O)C(=O)N2C/C(=C\c3ccccc3)C(=O)/C(=C/c3ccccc3)C2)C/C1=C\c1ccccc1 | 0.07 | 0.2 | 0.36 | 0.2 | 38.4 | 0.03 | 0.2 | 21.7 | 29.6 | 0.15 | 3.8 | 19.3 | 5.3 | Active | 41.1 | 16.3 | 0.11 | Active | 0.085 | Active | IC50 (KM12): 0.04 µM; IC50 (HCT-15): 0.3 µM; IC50 (HT-29): 0.17 µM; IC50 (RPMI-8226): 0.25 µM; IC50 (HCC 2998): 0.19 µM |
| O=C1/C(=C/c2ccccc2)CN(C(=O)/C=C/C=C/C(=O)N2C/C(=C\c3ccccc3)C(=O)/C(=C/c3ccccc3)C2)C/C1=C\c1ccccc1 |  |  |  |  | 13.5 |  | 6.4 | 4.12 | 4.73 | 8.5 | 39 | 48.6 | 47 | Active | 44.3 | 5.47 | 7.4 | Active | 2.6 | Active |  |
| O=C1/C(=C/c2ccccc2)CN(C(=O)c2cccc(C(=O)N3C/C(=C\c4ccccc4)C(=O)/C(=C/c4ccccc4)C3)c2)C/C1=C\c1ccccc1 | 0.36 | 2.04 | 2.4 | 1.55 | 11.3 | 0.2 | 8 | 5.76 | 5.5 | 6.3 | 42 | 38.9 | 46 | Active | 61.3 | 4.54 | 6.6 | Active | 3.2 | Active | IC50 (KM12): 0.35 µM; IC50 (HCT-15): 1.7 µM; IC50 (HT-29): 0.55 µM; IC50 (RPMI-8226): 0.73 µM |
